What all share (assay type): functional
In test [1] the test system is Escherichia coli. Description: Antimicrobial activity against Escherichia coli O157:H7 ATCC 43894 assessed as growth inhibition rate at 5.8 mg/l after 72 hr by spectrophotometry. Particulars: O157:H7 ATCC 43894, 72 h, read-out: GI.
The test system of test [2] is Vibrio parahaemolyticus. Put plainly: Antimicrobial activity against Vibrio parahaemolyticus ATCC 33844 assessed as growth inhibition rate at 5.8 mg/l after 72 hr by spectrophotometry. As to conditions: ATCC 33844, 72 h, read-out: GI.
In test [3] the test system is Salmonella typhimurium. Put plainly: Antimicrobial activity against Salmonella enterica subsp. enterica serovar Typhimurium ATCC 14028 assessed as growth inhibition rate at 5.8 mg/l after 72 hr by spectrophotometry. As to conditions: ATCC 14028, 72 h, read-out: GI.
Test [4] deals with Bacillus cereus. Description: Antimicrobial activity against Bacillus cereus ATCC 11778 assessed as growth inhibition rate at 5.8 mg/l after 72 hr by spectrophotometry. Particulars: ATCC 11778, 72 h, read-out: GI. In outline:
(§1)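 Pure volatile compounds (purity >95%; one at 90%) were tested against B. cereus ATCC 11778. The strain was grown at 30 °C in nutrient broth for 24 h, then subcultured for 18 h. Optical density was read in a Bioscreen C every 24 h for 72 h, with 10% Tween 80 as the control.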

The subject of test [5] is Listeria monocytogenes. Put plainly: Antimicrobial activity against Listeria monocytogenes ATCC 19111 assessed as growth inhibition rate at 5.8 mg/l after 72 hr by spectrophotometry. As to conditions: ATCC 19111, 72 h, read-out: GI. In outline:
(§2)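 L. monocytogenes was grown at 30 °C in tryptic soy broth, subcultured for 18 h, and exposed to pure volatile compounds (>95% purity). Growth was followed by Bioscreen C optical density every 24 h for 72 h against a 10% Tween 80 control.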

Test [6] concerns Staphylococcus aureus. Put plainly: Antimicrobial activity against Staphylococcus aureus ATCC 25923 assessed as growth inhibition rate at 5.8 mg/l after 72 hr by spectrophotometry. Particulars: ATCC 25923, 72 h, read-out: GI.
Test [7] concerns Staphylococcus aureus. Description: Antimicrobial activity against Staphylococcus aureus ATCC 25923 assessed as growth inhibition rate at 1.72 mg/l after 72 hr by spectrophotometry. Particulars: ATCC 25923, 72 h, read-out: GI.
Test [8] has as its system Bacillus cereus. Put plainly: Antimicrobial activity against Bacillus cereus ATCC 11778 assessed as growth inhibition rate at 1.72 mg/l after 72 hr by spectrophotometry. As to conditions: ATCC 11778, 72 h, read-out: GI. The method in brief:
as §1

Test [9] deals with Salmonella typhimurium. Put plainly: Antimicrobial activity against Salmonella enterica subsp. enterica serovar Typhimurium ATCC 14028 assessed as growth inhibition rate at 1.72 mg/l after 72 hr by spectrophotometry. As to conditions: ATCC 14028, 72 h, read-out: GI. The method in brief:
(§3)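 Salmonella Typhimurium ATCC 14028 grown in nutrient broth at 30 °C, precultured 24 h, then subcultured 1:100 for 18 h before testing. Single volatile compounds (>95% pure) were added. OD was read every 24 h over 72 h in a Bioscreen C, with 10% Tween 80 as the comparison control.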

The subject of test [10] is Escherichia coli. Put plainly: Antimicrobial activity against Escherichia coli O157:H7 ATCC 43894 assessed as growth inhibition rate at 1.72 mg/l after 72 hr by spectrophotometry. As to conditions: O157:H7 ATCC 43894, 72 h, read-out: GI.
In test [11] the test system is Listeria monocytogenes. Description: Antimicrobial activity against Listeria monocytogenes ATCC 19111 assessed as growth inhibition rate at 1.72 mg/l after 72 hr by spectrophotometry. Particulars: ATCC 19111, 72 h, read-out: GI. The method in brief:
as §2

The test system of test [12] is Vibrio parahaemolyticus. Put plainly: Antimicrobial activity against Vibrio parahaemolyticus ATCC 33844 assessed as growth inhibition rate at 1.72 mg/l after 72 hr by spectrophotometry. Particulars: ATCC 33844, 72 h, read-out: GI.
The test system of test [13] is Staphylococcus aureus. Description: Antimicrobial activity against Staphylococcus aureus ATCC 25923 assessed as growth inhibition rate at 6.32 mg/l after 72 hr by spectrophotometry. As to conditions: ATCC 25923, 72 h, read-out: GI.
In test [14] the test system is Salmonella typhimurium. Put plainly: Antimicrobial activity against Salmonella enterica subsp. enterica serovar Typhimurium ATCC 14028 assessed as growth inhibition rate at 6.32 mg/l after 72 hr by spectrophotometry. As to conditions: ATCC 14028, 72 h, read-out: GI.
In test [15] the test system is Vibrio parahaemolyticus. Description: Antimicrobial activity against Vibrio parahaemolyticus ATCC 33844 assessed as growth inhibition rate at 6.32 mg/l after 72 hr by spectrophotometry. As to conditions: ATCC 33844, 72 h, read-out: GI.
Test [16] concerns Escherichia coli. Description: Antimicrobial activity against Escherichia coli O157:H7 ATCC 43894 assessed as growth inhibition rate at 6.32 mg/l after 72 hr by spectrophotometry. As to conditions: O157:H7 ATCC 43894, 72 h, read-out: GI.
Test [17] concerns Bacillus cereus. Description: Antimicrobial activity against Bacillus cereus ATCC 11778 assessed as growth inhibition rate at 6.32 mg/l after 72 hr by spectrophotometry. Particulars: ATCC 11778, 72 h, read-out: GI. In outline: as §1
In test [18] the test system is Listeria monocytogenes. Description: Antimicrobial activity against Listeria monocytogenes ATCC 19111 assessed as growth inhibition rate at 6.32 mg/l after 72 hr by spectrophotometry. As to conditions: ATCC 19111, 72 h, read-out: GI. In outline:
as §2

Test [19] relates to Vibrio parahaemolyticus. Put plainly: Antimicrobial activity against Vibrio parahaemolyticus ATCC 33844 assessed as growth inhibition rate at 13.04 mg/l after 72 hr by spectrophotometry. As to conditions: ATCC 33844, 72 h, read-out: GI.
Test [20] concerns Salmonella typhimurium. Put plainly: Antimicrobial activity against Salmonella enterica subsp. enterica serovar Typhimurium ATCC 14028 assessed as growth inhibition rate at 13.04 mg/l after 72 hr by spectrophotometry. As to conditions: ATCC 14028, 72 h, read-out: GI. In outline: as §3
For test [21], the system named is Listeria monocytogenes. Description: Antimicrobial activity against Listeria monocytogenes ATCC 19111 assessed as growth inhibition rate at 13.04 mg/l after 72 hr by spectrophotometry. As to conditions: ATCC 19111, 72 h, read-out: GI. The method in brief: as §2
Test [22] has as its system Bacillus cereus. Put plainly: Antimicrobial activity against Bacillus cereus ATCC 11778 assessed as growth inhibition rate at 13.04 mg/l after 72 hr by spectrophotometry. Particulars: ATCC 11778, 72 h, read-out: GI. The method in brief: as §1
Test [23] relates to Escherichia coli. Description: Antimicrobial activity against Escherichia coli O157:H7 ATCC 43894 assessed as growth inhibition rate at 13.04 mg/l after 72 hr by spectrophotometry. Particulars: O157:H7 ATCC 43894, 72 h, read-out: GI.
Test [24] has as its system Staphylococcus aureus. Description: Antimicrobial activity against Staphylococcus aureus ATCC 25923 assessed as growth inhibition rate at 13.04 mg/l after 72 hr by spectrophotometry. Particulars: ATCC 25923, 72 h, read-out: GI.

Molecules are shown by their SMILES.

Regarding `C=CC(O)CC` (centres undefined), the inhibition of growth at 5.8 µg/mL with Escherichia coli [1] is 0%; with Vibrio parahaemolyticus [2], 1.9%; in the test on Salmonella typhimurium [3] it was 5%; with Bacillus cereus [4], 9.3%; in the test on Listeria monocytogenes [5], 0.4%; in the test with Staphylococcus aureus [6], 2.4%.
For `CCC(=O)C(C)=O` [2,3-PENTANEDIONE], the inhibition of growth at 1.72 µg/mL in the test on Staphylococcus aureus [7] came to 47.4%; with Bacillus cereus [8], 26.9%; in the test with Salmonella typhimurium [9], 25.5%; with Escherichia coli [10], 9.6%; with Listeria monocytogenes [11] it was 26.2%; in the test with Vibrio parahaemolyticus [12], 39.3%.
For the compound `CCCCCC(=O)CC` [3-OCTANONE], the inhibition of growth at 6.32 µg/mL in the test with Staphylococcus aureus [13] amounted to 5.2%; in the test on Salmonella typhimurium [14], 5.1%; in the test on Vibrio parahaemolyticus [15], 0%; in the test on Escherichia coli [16], 3.1%; in the test with Bacillus cereus [17], 0%; in the test on Listeria monocytogenes [18], 0%.
As to `C=C1CC[C@@H]2C[C@H]1C2(C)C` [(+)-BETA-PINENE], the inhibition of growth at 13.04 µg/mL in the test with Vibrio parahaemolyticus [19] was 45.1%; in the test with Salmonella typhimurium [20], 14.9%; in the test with Listeria monocytogenes [21], 2.8%; in the test with Bacillus cereus [22], 0%; in the test on Escherichia coli [23], 3.4%; with Staphylococcus aureus [24], 17.6%.

These data come from ChEMBL document CHEMBL3046951, “Volatile constituents from the leaves of Callicarpa japonica Thunb. and their antibacterial activities” (2004).
